Source: PubChem (several laboratories)
Rows were chosen to be rich in hits. Some 5.7% of all compounds tested hit in one or more screens of this group.
SKKanGAS inh = blocks kanamycin growth of S. pyogenes SKKanGAS strain. BacTiter-Glo, 6 h. inhibition, % at 7.5 µM. 1.3% of 300,000 active;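 active means mean replicate score, as percent of positive control median, at least 50; inconclusive means mean below 50 but one replicate at or above 50; inactive means mean and every replicate below 50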;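 further: strain carries kanamycin resistance gene driven by streptokinase promoter and grows in 40 µg/ml kanamycin; loss of luminescence reflects streptokinase promoter inhibition or plain growth inhibition; 0% = median of DMSO wells and 100% = positive control at its reference dose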
Calb FLC = C. albicans growth modulation with fluconazole; AID 1979; 0.57% of 300,000 active; growth inhibition, % (concentration not given with the values); C. albicans CaCi-2 (fluconazole-resistant clinical isolate) + fluconazole, Alamar Blue growth, 48 h;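 active means growth inhibition above about 58% in most replicates, limit read from the data, passing the limit was not always enough; inconclusive means exactly half the replicates above a set limit; inactive means most replicates below a set limit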;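 further: all wells also contain fluconazole at 8 µg/ml as a sub-toxic cotreatment; 0% = median of DMSO wells and 100% = median of geldanamycin control wells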
Mdm2-MdmX inh = inhibitors of human Mdm2/MdmX interaction | O15151+Q00987 | SaOS-2 split-luciferase Mdm2/MdmX complementation, luminescence | inhibition, % at 8 µM | 3% of 330,000 active;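 active means inhibition of at least 50% at 8 µM in the primary screen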
Target sequence (O15151 whole entry, looked up): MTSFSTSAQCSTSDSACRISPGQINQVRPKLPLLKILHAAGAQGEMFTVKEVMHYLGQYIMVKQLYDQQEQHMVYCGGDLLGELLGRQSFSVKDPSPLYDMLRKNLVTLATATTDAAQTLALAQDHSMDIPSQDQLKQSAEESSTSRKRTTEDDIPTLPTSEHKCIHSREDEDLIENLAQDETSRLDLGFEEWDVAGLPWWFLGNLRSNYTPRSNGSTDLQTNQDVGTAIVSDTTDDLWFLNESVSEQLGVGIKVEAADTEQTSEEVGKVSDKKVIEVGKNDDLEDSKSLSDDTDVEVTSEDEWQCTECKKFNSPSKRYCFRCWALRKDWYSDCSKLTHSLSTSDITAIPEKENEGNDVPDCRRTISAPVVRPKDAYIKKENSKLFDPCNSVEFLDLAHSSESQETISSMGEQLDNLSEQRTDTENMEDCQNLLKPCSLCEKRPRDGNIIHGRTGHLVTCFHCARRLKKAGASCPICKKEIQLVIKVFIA
Target sequence (Q00987 whole entry, looked up): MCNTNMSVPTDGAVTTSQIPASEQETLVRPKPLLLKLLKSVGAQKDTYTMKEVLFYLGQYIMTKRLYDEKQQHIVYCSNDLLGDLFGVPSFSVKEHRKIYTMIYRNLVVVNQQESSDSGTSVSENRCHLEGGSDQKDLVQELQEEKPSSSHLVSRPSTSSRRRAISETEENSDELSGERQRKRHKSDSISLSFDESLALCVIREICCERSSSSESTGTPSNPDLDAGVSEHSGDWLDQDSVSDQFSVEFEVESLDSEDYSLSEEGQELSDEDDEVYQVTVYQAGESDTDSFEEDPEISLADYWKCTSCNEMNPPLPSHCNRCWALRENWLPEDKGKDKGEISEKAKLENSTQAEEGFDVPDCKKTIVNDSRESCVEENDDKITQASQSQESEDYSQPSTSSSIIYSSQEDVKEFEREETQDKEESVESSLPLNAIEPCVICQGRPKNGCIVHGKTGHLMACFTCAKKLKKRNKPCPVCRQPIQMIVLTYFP
T cruzi inh = T. cruzi replication inhibition | T. cruzi beta-gal in NIH3T3, luminescence, 90 h | inhibition, % (no concentration beside the values) | 1.4% of 300,000 active | AID 1885;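 active means mean inhibition across valid replicates above about 55%, limit read from the data; inconclusive means mean below that limit but half or more replicates reach it; inactive means mean below it, under half of replicates reach it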;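 further: signal also drops with host cell toxicity which is not excluded here; 0% = plate median of DMSO wells and 100% = zero luminescence signal; higher percent means less beta-gal luminescence so fewer parasites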
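Read-out: Parasite load inhibition, % | Test system: Mouse NIH/3T3 fibroblasts infected with β-gal-expressing T. cruzi Tulahuen C4 | Amount: 5,000 cells/well | Medium: DMEM, 2% fetal bovine serum | Signal: GalScreen β-gal luminescence, detergent lysis, 60 min | Timing: 3 h attach, ≥90 h co-culture | Also added: Tulahuen C4 trypomastigotes, 5000/well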
CSC inhib = blocks cancer stem cells. cancer stem cell-like cells viability, luminescence. inhibition, % at 7.5 µM. 1.1% of 300,000 active; in the data active means inhibition above about 75%; inconclusive means no clear call, values can overlap the other calls; tested in HMLE shEcad cells
Beta apoptosis = beta cell apoptosis inhibition; INS-1E cytokine-induced death, ATP luminescence, 48 h; percent of positive-control rescue, neutral wells zero; protection from apoptosis, % (no concentration beside the values); 0.8% of 300,000 active; AID 435005;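 active means Every replicate reaches about 75%, or at least half do and their mean reaches it too, limit read from the data; inconclusive means At least half of replicates reach the limit but their mean does not; inactive means Under half of replicates reach the limit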;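 further: 0% = cytokine-treated negative control wells and 100% = positive control rescue; higher means more ATP so stronger rescue from cytokine killing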
* = called active by the depositor; ? = inconclusive; · = no result shown.

SMILES	SKKanGAS inh	Calb FLC	Mdm2-MdmX inh	T cruzi inh	CSC inhib	Beta apoptosis
O=C(CCl)c1ccc(Cc2ncc(C(F)(F)F)cc2Cl)s1	55*	1	45	-18	-16	3
CN(C)NC(=O)C12CCC(C)(C(=O)O1)C2(C)C (configuration not stated)	-1	2	3	-1	-5	-2
Cc1nc(N)sc1-c1csc(N(C)c2ccc(O)cc2)n1	64*	26	-33	-6	7	4
COc1ccc(OC)c(Nc2nc(NCCO)c3ccccc3n2)c1	-6	8	15	56*	-2	15
COc1cc(CCN2C(=O)c3cccc4cccc(c34)C2=O)c(S(=O)(=O)N2CCC(C)CC2)cc1OC	8	5	26	59*	-40	11
O=Nc1c(O)n(Cc2ccc(Cl)c(Cl)c2)c2ccccc12	24	79*	49	9	84*	11
S=c1[nH]c2cc(Cl)c3cccnc3c2o1	8	79*	12	-7	-11	-7
O=C(Nc1cc(C(F)(F)F)ccc1N1CCCCC1)c1ccc(Br)o1	0	5	14	30	82*	1
COc1ccc(-c2nc(-c3ccncc3)no2)cc1OC	0	102*	-26	-1	-1	-2
CCN(CC)c1nc(Nc2ccc([N+](=O)[O-])cc2)nc(N(CC)CC)n1	65*	2	40	45	69	15
Cc1ccc(S(=O)(=O)N2CCOCC2)cc1NC(=O)CNc1ccccc1N1CCCC1=O	·	·	1	·	·	·
CC(C)(C)c1cc(C(=O)NNc2cc(C(F)(F)F)ccc2Cl)n(Cc2ccccc2)n1	99*	-8	29	·	103*	36
COc1cc2nc(N(CCN(C)C)C(=O)c3ccc4ccccc4c3)sc2cc1OC	-9	10	0	32	-1	-6
C(=N\Nc1nc2ccccc2[nH]1)/c1c[nH]c2ccccc12	64*	2	-7	?	-4	119*
Cc1cc(C)c(OCCCCN2CCC(C)CC2)c(Br)c1	1	-21	-15	30	82*	10
COc1ccc(CCNC(=O)CN(c2cc(C)cc(C)c2)S(=O)(=O)c2c(C)noc2C)cc1OC	-1	-1	13	6	-10	1
COc1cc(/C=C2/C(=N)N3C(=NC2=O)SN=C3S(C)(=O)=O)ccc1OS(=O)(=O)c1ccc(C)cc1	28	36	2	4	52	-4
O=c1cc(CN2CCN(C/C=C/c3ccccc3)CC2)c2cc(O)ccc2o1	-14	-11	27	58*	·	-3
O=C(Oc1ccc(-c2cnc3ccccc3n2)cc1)c1ccc(Cl)c([N+](=O)[O-])c1	74*	-16	-69	3	-10	-8
Cc1ccc(S(=O)(=O)CC(C)N2CCOCC2)c(S(=O)(=O)CC(C)N2CCOCC2)c1 (configuration not stated)	-5	103*	-16	-1	-9	·
COc1ccccc1NC(=O)CSCc1cc(=O)n2ccsc2n1	-3	3	-5	-10	4	-3
OC(c1ccc(OCc2ccccc2)cc1)c1nnc(-c2ccccc2)o1 (configuration not stated)	57*	-17	15	3	8	-3
Cn1nc(C(C)(C)C)cc1C(=O)NCc1ccc(N2CCCC2=O)cc1	-12	?	6	-8	18	116*
Cc1onc(-c2c(F)cccc2Cl)c1C(=O)NNC(=O)C1CCN(Cc2ccccc2)CC1	-7	92*	-22	0	-1	-4
Oc1c(CN2CCOCC2)cc(COCc2ccccc2)c2cccnc12	29	83*	·	62*	48	98*
SMILES	SKKanGAS inh	Calb FLC	Mdm2-MdmX inh	T cruzi inh	CSC inhib	Beta apoptosis
C[C@H](CO)N1C[C@H](C)[C@@H](CN(C)C(=O)Nc2ccc(C(F)(F)F)cc2)Oc2c(NC(=O)Cc3ccccc3)cccc2C1=O	·	·	21	·	-7	4
COc1ccc(C(=O)Nc2cccc3cccnc23)cc1OC	-12	38	18	19	0	-6
COc1ccc(SC[C@H](Cc2ccccc2)N2CCN(C)CCC2=O)cc1	1	0	15	4	6	0
CC(C)(C)NS(=O)(=O)c1ccc(NC(=O)c2cc(-c3ccccc3)nc3ccccc23)cc1	14	-4	28	59*	0	16
CC(C)Cc1ccc(CN2CCCC(NC(=O)CCN3CCCO3)C2)cc1 (configuration not stated)	44	88*	10	51	4	0
COc1ccccc1OCCNC(=O)Cc1ccc(S(=O)(=O)N2CCOCC2)s1	13	-6	11	0	11	-9
CC(=O)Nc1ccc(OCC(O)Cn2c3ccccc3c3ccccc32)c(C)c1 (configuration not stated)	11	-14	49	56*	78*	10
CC1CCc2c(nc3ncnn3c2NCCc2ccccc2F)C1 (configuration not stated)	0	0	25	34	2	16
CCn1c(NC(=O)/C=C/c2ccc(F)cc2)nc2ccccc21	62*	-26	42	11	20	19
CN(C1=C(NC(=O)c2ccc(Cl)cc2)C(=O)c2ccccc2C1=O)c1ccccc1	2	3	33	-5	64	93*
O=C(/C=C/c1ccccc1)NNC(=O)c1cccc(Cl)c1	-4	0	10	8	-10	-13
Cc1nc2ccc(NS(=O)(=O)c3c(F)cc(F)cc3Br)cc2s1	·	·	4	·	-8	-14
CCC(C)NC(=O)C1CCN(S(=O)(=O)c2cc([N+](=O)[O-])ccc2Cl)CC1 (configuration not stated)	3	2	5	-7	37	6
O=C(Nc1cccc(-c2cn3c(n2)SCC3)c1)c1ccc(Br)o1	·	121*	2	·	25	5
NC(=O)N/N=C/c1ccc([N+](=O)[O-])o1	·	·	32	·	-2	-5
CCOc1ccccc1C(=O)Nc1cc(Cl)ccc1O	54*	34	11	10	·	4
Cc1cc(C)cc(NC(=O)Nc2ccc(-n3ccc(C(F)(F)F)n3)cc2)c1	1	4	37	9	104*	30
COc1cc(CCN2C(=O)c3cccc4cccc(c34)C2=O)c(S(=O)(=O)NCCO)cc1OC	2	-1	19	4	6	5
COc1ccc(NC(=O)c2ccccc2NC(=O)c2ccccc2)cc1	-1	1	3	-1	-12	0
CC12CCC(=O)N1C(C(=O)Nc1ccccc1N1CCCCC1)CS2 (configuration not stated)	·	·	-40	·	-3	2
O=C(c1ccc(SCc2cccc(Br)c2)c([N+](=O)[O-])c1)N1CCN(c2ccccn2)CC1	17	27	13	58*	53	-4
CC(C)NC(=S)NC(=O)c1ccc(Cl)cc1Cl	1	-9	-5	-7	·	-1
CN(C)CCCN(C(=O)c1ccc(S(=O)(=O)N(C)Cc2ccccc2)cc1)c1nc2c(F)cccc2s1	1	5	40	36	-13	-3
CCOc1ccc(NC(=O)CN(C)C(=O)c2cccnc2Sc2ccccc2Cl)cc1OCC	0	3	27	4	-20	-5
Cc1cc(C)cc(N=c2c([N+](=O)[O-])nn(-c3ccc(Cl)cc3)n2O)c1	39	26	36	59*	16	-9
CS(=O)(=O)c1ccccc1C(=O)Nc1ccccc1Cc1ccccc1	1	-3	13	-4	-13	·
O=C(NCCCCc1ccccc1)c1cc([N+](=O)[O-])cc([N+](=O)[O-])c1	0	-8	12	63*	-3	0
